Measured values published in ChEMBL document CHEMBL5223168, “Using Imidazo[2,1-b][1,3,4]thiadiazol Skeleton to Design and Synthesize Novel MNK Inhibitors” (ACS Med Chem Lett, 2023).
Calls of active or inactive are those of the source. The calls are words filed in the database; no cut-off is given here.

What was measured:
mTORC2 (Homo sapiens) = mTORC2 (Homo sapiens) (UniProt P42345+Q6R327+Q9BVC4+Q9BPZ7); experiment: Inhibition of mTORC2 in human LNCaP C4-2B cells assessed as inhibition of phosphorylation of AKT at Ser473 at 5 uM incubated for 2 hrs by Western blot analysis; assay type: cell-based
How it was run: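 C4-2B prostate cancer cells treated with inhibitor; lysates probed by Western blot for p-eIF4E, p-S6K (Thr389), p-rpS6 (Ser240/244) and p-AKT (Ser473).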

[1] = test system: MAP kinase-interacting kinase MNK1/2 (Homo sapiens); experiment: Inhibition of MNK in human A549 cells assessed as reduction in IL-8 level at 1 to 10 uM incubated for 48 hrs by ELISA; conditions: dose 1-10 µM
[2] = test system: MAP kinase-interacting kinase MNK1/2 (Homo sapiens); experiment: Inhibition of MNK in human SKM-1 cells assessed as inhibition of eIF4E phosphorylation at 10 uM incubated for 2 hrs by Western blot analysis
[3] = molecular target: T1, MAP kinase-interacting serine/threonine-protein kinase 2 (Homo sapiens, UniProt Q9HBH9); experiment: Inhibition of MNK2 (unknown origin) incubated for 60 mins using CREB as substrate in presence of ATP by LANCE Ultra kinase assay
Target sequence in this assay (Q9HBH9 whole entry): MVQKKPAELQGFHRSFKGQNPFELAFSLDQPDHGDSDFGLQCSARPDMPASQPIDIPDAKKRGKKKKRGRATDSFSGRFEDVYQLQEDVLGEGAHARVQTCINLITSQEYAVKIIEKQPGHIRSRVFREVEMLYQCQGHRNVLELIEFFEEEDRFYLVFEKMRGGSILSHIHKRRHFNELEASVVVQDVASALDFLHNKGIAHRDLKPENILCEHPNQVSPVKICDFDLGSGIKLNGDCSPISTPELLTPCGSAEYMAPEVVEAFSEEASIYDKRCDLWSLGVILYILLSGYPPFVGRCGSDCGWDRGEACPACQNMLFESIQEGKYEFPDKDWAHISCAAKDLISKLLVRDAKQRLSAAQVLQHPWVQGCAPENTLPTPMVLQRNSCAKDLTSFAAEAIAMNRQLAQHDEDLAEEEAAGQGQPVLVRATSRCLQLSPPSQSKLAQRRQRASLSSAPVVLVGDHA

[4] = molecular target: Eukaryotic translation initiation factor 4E (Homo sapiens) (UniProt P06730); experiment: Inhibition of eIF4E phosphorylation in human A549 cells at 5 uM and measured upto 96 hrs by Western blot analysis; assay type: cell-based
How it was run: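 Cells maintained with compound at 5 μM for up to 6 days for cell counts; eIF4E phosphorylation followed by immunoblot for up to 96 h.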

[5] = molecular target: T1, MAP kinase-interacting serine/threonine-protein kinase 2; experiment: Inhibition of MNK2 (unknown origin) at 3 uM in presence of ATP by kinase assay
How it was run: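 Single-point kinase profiling: inhibitor tested at 3 μM against a panel of 60 kinases from different families, activity presented as heatmap.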
Target sequence in this assay (Q9HBH9 whole entry, looked up): as the sequence (Q9HBH9 whole entry) above

A549 = experiment: Induction of cell cycle arrest in human A549 cells assessed as accumulation of cells at G0/G1 phase at 5 uM incubated for 16 hrs by propidium iodide staining based flow cytometry (Rvb=75.4%); assay type: functional

Chain of Eukaryotic translation initiation factor 4E (Homo sapiens) (P06730 whole entry): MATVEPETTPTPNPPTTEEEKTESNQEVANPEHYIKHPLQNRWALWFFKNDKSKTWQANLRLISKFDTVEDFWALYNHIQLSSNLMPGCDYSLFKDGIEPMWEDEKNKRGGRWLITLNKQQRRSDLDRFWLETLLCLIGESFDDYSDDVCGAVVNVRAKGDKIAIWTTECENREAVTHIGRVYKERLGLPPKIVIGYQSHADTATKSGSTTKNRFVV

inhibition (mTORC2 (Homo sapiens)): inactive | inhibition [1]: Active | inhibition [2]: Active | IC50 [3]: 8.6 nM | inhibition [4]: Active | inhibition [5]: 100%
SMILES: CN1CCN(C(=O)c2ccc(-c3nn4c(-c5ccc(C#N)cc5)cnc4s3)cc2)CC1
Activity (A549): 89.6%
